Results on 2 substances are retold here after PMC2919362 (Chemical biology & drug design, 2010).

Assay [1] concerns PC-12 cells. In words: Flow cytometry of peptide uptake in PC-12 cells. The note with it: 1 μM, 2 h, 37°C, trypsinized 15 min, triplicate (Figure 6). It is filed as cell-based, rat. For orientation: In flow cytometry, cells or beads pass a laser one at a time.
Assay [2] has as its system D1TNC1 astrocytes. Kind of assay: Flow cytometry of peptide uptake in D1TNC1 astrocytes. It is filed as cell-based, rat. The note with it: 1 μM, 2 h, 37°C, trypsinized 15 min, triplicate (Figure 6).
The subject of a further assay is COS-1 cells. Kind of assay: CLSM of peptide uptake in live COS-1 cells. The assay is classed as cell-based, African green monkey. The note with it: 1 μM, 2 h, live cells (Figure 4A). The gist of the method: (§1)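 Live-cell confocal imaging. Cells were seeded at 7.8 × 10^3 cells/cm2 and grown to about 50% confluency (about 24 h), then washed twice with PBS. Peptide (5-Fam labelled) was incubated in serum-free DMEM at 37°C, 5.0% CO2. Nuclei were stained with Hoechst 34580 (1 μg/mL final, last 20 min) and membranes with WGA–Alexa Fluor 594 (5 μg/mL final, last 10 min). Cells were then washed twice and imaged with a 60X objective; emission was read at 520/450/620 nm.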

The test system of assay [3] is D1TNC1 astrocytes. Kind of assay: CLSM of peptide uptake in live D1TNC1 astrocytes. It is filed as cell-based, rat. The note with it: 1 μM, 2 h, live cells (Figure 4C). The gist of the method: as §1
Assay [4] relates to PC-12 cells. In words: CLSM of peptide uptake in PC-12 differentiated neurons. It is filed as cell-based, rat. The note with it: 1 μM, 2 h, live cells (Figure 4D). The gist of the method: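 Neuronal differentiation and imaging. PC-12 cells were seeded at 3.9 × 10^3 cells/cm2 on poly-lysine plates and grown for 24 h. They were serum-starved for 24 h in F12K + 1% HS, then differentiated with 100 ng/mL β-NGF in the same medium for 6–8 days, refreshed every 2 days. Labelled peptide was incubated in F12K + 1% HS at 37°C, 5.0% CO2, with Hoechst 34580 and WGA–Alexa Fluor 594 counterstains. Live cells were imaged by confocal microscopy (60X).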

The next assay relates to NIH/3T3 fibroblast cells. In words: CLSM of peptide uptake in live NIH/3T3 fibroblasts. The assay is classed as cell-based, Swiss mouse. The note with it: 1 μM, 2 h, live cells (Figure 4B). The gist of the method: as §1

Where no end group is shown, it is not given here. The star is where a group is joined. 5FAM = O=C1OC2(c3ccc(O)cc3Oc3cc(O)ccc32)c2ccc(C(=O)*)cc21; Farnesyl = CC(C)=CCC/C(C)=C/CC/C(C)=C/C*

For the substance 5-Fam-KKSRRC(S-decyl)VLS [5b], the “entry into PC12 cells compared with HeLa cells (flow cytometry)” value with PC-12 cells [1] was “efficiency comparable to that observed with HeLa cells”. Besides, the “entry into astrocytes compared with HeLa cells (flow cytometry)” value with D1TNC1 astrocytes [2] is recorded as “efficiency comparable to that observed with HeLa cells”.
For the substance 5FAM-KKSRRC(Farnesyl)VLS [4b], the “uptake in COS-1 cells (CLSM)” value in the assay with COS-1 cells was “moderate uptake”. In addition, in the assay on D1TNC1 astrocytes [3], the “uptake in D1TNC1 astrocytes (CLSM)” value is “significant uptake”. Besides, the “uptake in PC-12 cells (CLSM)” value with PC-12 cells [4] was “significant uptake”. In the assay with NIH/3T3 fibroblast cells, the “uptake in NIH/3T3 fibroblast cells (CLSM)” value is on record as “moderate uptake”.
